Assay results reported in ChEMBL document CHEMBL3044755, “5-Methyl-1,2,3-thiadiazoles synthesized via ugi reaction and their fungicidal and antiviral activities” (J Agric Food Chem, 2010).

Key:
Assay type in all cases: functional
[1] = tested on: Botryosphaeria berengeriana; assay: Fungicidal activity against Botryosphaeria berengeriana at 50 ug/ml by growth inhibition method; details: read-out: GI
Outline: (§1)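 Mycelial growth inhibition on potato dextrose agar. The panel covered Alternaria solani, Botrytis cinerea, Cercospora arachidicola, C. beticola, Colletotrichum lagenarium, Fusarium oxysporum, Gibberella zeae, Puccinia triticina, Phytophthora infestans, Physalospora piricola, Pellicularia sasakii and Rhizoctonia solani.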

Thanatephorus cucumeris = assay: Fungicidal activity against Thanatephorus cucumeris at 50 ug/ml by growth inhibition method; details: read-out: GI; outline: as §1
Mycosphaerella arachidis = assay: Fungicidal activity against Mycosphaerella arachidis at 50 ug/ml by growth inhibition method; details: read-out: GI; outline: as §1
Cercospora beticola = assay: Fungicidal activity against Cercospora beticola at 50 ug/ml by growth inhibition method; details: read-out: GI; outline: as §1
Botrytis cinerea = assay: Fungicidal activity against Botryotinia fuckeliana at 50 ug/ml by growth inhibition method; details: read-out: GI; outline: as §1
Fusarium oxysporum = assay: Fungicidal activity against Fusarium oxysporum at 50 ug/ml by growth inhibition method; details: read-out: GI; outline: as §1
Alternaria solani = assay: Fungicidal activity against Alternaria solani at 50 ug/ml by growth inhibition method; details: read-out: GI; outline: as §1
Tobacco mosaic virus [2] = assay: In vitro antiviral activity against Tobacco mosaic virus (TMV) infected tobacco leaves at 100 ug/ml
Colletotrichum lagenaria = assay: Fungicidal activity against Colletotrichum lagenaria at 50 ug/ml by growth inhibition method; details: read-out: GI; outline: as §1
Phytophthora infestans = assay: Fungicidal activity against Phytophthora infestans at 50 ug/ml by growth inhibition method; details: read-out: GI; outline: as §1
Tobacco mosaic virus [3] = assay: In vitro antiviral activity against Tobacco mosaic virus (TMV) infected tobacco leaves at 500 ug/ml
Fusarium graminearum = assay: Fungicidal activity against Fusarium graminearum at 50 ug/ml by growth inhibition method; details: read-out: GI; outline: as §1
Rhizoctonia solani = assay: Fungicidal activity against Rhizoctonia solani at 50 ug/ml by growth inhibition method; details: read-out: GI; outline: as §1
Puccinia triticina = assay: Fungicidal activity against Puccinia triticina at 50 ug/ml by growth inhibition method; details: read-out: GI; outline: as §1

Compound	inhibition of growth at 50 µg/mL [1] [%]	inhibition of growth at 50 µg/mL (Thanatephorus cucumeris) [%]	inhibition of growth at 50 µg/mL (Mycosphaerella arachidis) [%]	inhibition of growth at 50 µg/mL (Cercospora beticola) [%]	inhibition of growth at 50 µg/mL (Botrytis cinerea) [%]	inhibition of growth at 50 µg/mL (Fusarium oxysporum) [%]	inhibition of growth at 50 µg/mL (Alternaria solani) [%]	inhibition at 100 µg/mL (Tobacco mosaic virus [2]) [%]	inhibition of growth at 50 µg/mL (Colletotrichum lagenaria) [%]	inhibition of growth at 50 µg/mL (Phytophthora infestans) [%]	inhibition at 500 µg/mL (Tobacco mosaic virus [3]) [%]	inhibition of growth at 50 µg/mL (Fusarium graminearum) [%]	inhibition of growth at 50 µg/mL (Rhizoctonia solani) [%]	inhibition of growth at 50 µg/mL (Puccinia triticina) [%]
Cc1ccc(N(C(=O)c2nnsc2C)C(C(=O)NC(C)C)c2ccccc2[N+](=O)[O-])cc1Cl (stereo unspecified)	39	31	5	8	60	14	26	19	10	24	59	12	–	–
Cc1ccc(N(C(=O)c2nnsc2C)C(C(=O)NC(C)C)c2cccc(O)c2)cc1Cl (stereo unspecified)	45	59	14	23	73	30	33	13	13	30	24	15	–	–
Cc1ccc(N(C(=O)c2nnsc2C)C(C(=O)NC(C)C)c2ccccc2O)cc1Cl (stereo unspecified)	39	47	9	0	75	18	38	18	7	24	23	18	–	–
Cc1ccc(N(C(=O)c2nnsc2C)C(C(=O)NC(C)C)c2ccccc2)cc1F (stereo unspecified)	0	0	9	0	–	–	13	5	14	38	15	27	2	0
Cc1ccc(N(C(=O)c2nnsc2C)C(C(=O)NC(C)C)c2cccc([N+](=O)[O-])c2)cc1F (stereo unspecified)	0	0	27	25	–	–	13	4	29	13	14	45	15	14
Cc1ccc(N(C(=O)c2nnsc2C)C(C(=O)NC(C)C)c2ccccc2[N+](=O)[O-])cc1F (stereo unspecified)	19	39	0	25	–	–	0	11	14	0	24	27	2	0
Cc1ccc(N(C(=O)c2nnsc2C)C(C(=O)NC(C)C)c2cccc(F)c2)cc1Cl (stereo unspecified)	38	69	21	33	78	19	42	34	10	18	18	23	–	–
Cc1ccc(N(C(=O)c2nnsc2C)C(C(=O)NC(C)C)c2ccccc2F)cc1Cl (stereo unspecified)	33	67	21	25	73	21	40	32	10	15	34	37	–	–
